# Reference: ChEMBL document CHEMBL1212820, “Novel hinge binder improves activity and pharmacokinetic properties of BRAF inhibitors” (J Med Chem, 2010)
# Legend:
# [1] = Oral bioavailability in BALB/cAnNCrl mouse at 10 mg/kg; settings: in vivo
# [2] = Tmax in BALB/cAnNCrl mouse at 10 mg/kg, po; settings: in vivo
# [3] = Ratio of Cmax in BALB/cAnNCrl mouse to GI50 for human WM266.4 cells
# [4] = Half life in BALB/cAnNCrl mouse at 10 mg/kg, po; settings: in vivo
# [5] = Cmax in BALB/cAnNCrl mouse at 10 mg/kg, po; settings: in vivo
# [6] = Growth inhibition of human WM266.4 cells expressing BRAF V600E mutant after 5 days by SRB assay; type: functional; settings: WM 266-4, 120 h
# Procedure, shortened: (§1)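 Antiproliferative SRB assay in WM266.4 (BRAF mutant), WM1361 (NRAS mutant) and D24 (BRAF/NRAS wild-type) melanoma cells, with GI50 derived from the assay.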
# [7] = target: T1, Serine/threonine-protein kinase B-raf (Homo sapiens, UniProt P15056, V600E); assay: Inhibition of BRAF V600E mutant-mediated ERK phosphorylation in human WM266.4 cells; type: cell-based
# Procedure, shortened: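 Cellular IC50 for inhibition of phosphoERK formation.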
# [8] = target: T1, Serine/threonine-protein kinase B-raf; assay: Inhibition of B-Raf V600E mutant
# Procedure, shortened: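 Enzymatic IC50 determined in vitro against purified V600E BRAF.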
# [9] = Growth inhibition of human WM1361 cells expressing NRAS mutant after 5 days by SRB assay; type: functional; settings: WM1361, 120 h
# Procedure, shortened: as §1
# [10] = Growth inhibition of D24 after 5 days by SRB assay; type: functional
# Procedure, shortened: as §1
# [11] = Selectivity index, ratio of GI50 for human WM1361 cells to GI50 for human WM266.4
# [12] = Selectivity index, ratio of GI50 for human WM1361 cells to GI50 for human WM266.4 cells; type: functional
# Procedure, shortened: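 GI50 values from the SRB proliferation assay, expressed relative to the GI50 in WM266.4 (BRAF mutant) cells.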
# T1 sequence (P15056 2-766 V600E limits assumed): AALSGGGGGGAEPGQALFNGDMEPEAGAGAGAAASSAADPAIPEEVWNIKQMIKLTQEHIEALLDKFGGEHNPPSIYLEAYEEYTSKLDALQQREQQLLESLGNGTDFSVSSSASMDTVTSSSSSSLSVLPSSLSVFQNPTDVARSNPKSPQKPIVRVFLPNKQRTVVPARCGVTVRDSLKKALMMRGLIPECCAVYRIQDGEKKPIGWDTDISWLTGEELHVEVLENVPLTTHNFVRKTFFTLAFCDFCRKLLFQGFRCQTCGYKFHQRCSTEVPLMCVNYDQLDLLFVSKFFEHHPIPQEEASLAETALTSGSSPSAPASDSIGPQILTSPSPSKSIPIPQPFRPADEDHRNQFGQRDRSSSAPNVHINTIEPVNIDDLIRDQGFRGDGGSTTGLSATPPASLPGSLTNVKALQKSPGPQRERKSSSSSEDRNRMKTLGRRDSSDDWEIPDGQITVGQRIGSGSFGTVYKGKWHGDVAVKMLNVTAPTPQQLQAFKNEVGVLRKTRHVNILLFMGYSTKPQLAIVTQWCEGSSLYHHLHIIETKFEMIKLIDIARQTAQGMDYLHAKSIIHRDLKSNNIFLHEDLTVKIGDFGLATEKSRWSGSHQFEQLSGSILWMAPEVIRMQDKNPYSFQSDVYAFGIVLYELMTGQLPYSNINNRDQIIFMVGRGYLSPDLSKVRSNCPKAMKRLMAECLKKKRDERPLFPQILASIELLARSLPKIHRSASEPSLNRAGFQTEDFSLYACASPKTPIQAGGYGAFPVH
SMILES,bioavailability [1],Tmax [2],Ratio [3],half-life [4],Cmax [5],GI50 [6],IC50 [7],IC50 [8],GI50 [9],GI50 [10],RatioGI50 [11],RatioGI50 [12]
Cc1ccc(-n2nc(C(C)(C)C)cc2NC(=O)Nc2ccc(Oc3ccnc4[nH]c(=O)cnc34)cc2)cc1,17%,0.5 h,510,6.3 h,31.9 µM,0.062 µM,0.096 µM,,,,,
Cc1ccc(-n2nc(C(C)(C)C)cc2NC(=O)Nc2ccc(Oc3ccnc4[nH]c(S)nc34)cc2F)cc1,13%,3 h,76,3.3 h,11.7 µM,0.154 µM,0.055 µM,0.31 µM,,,,
CC(C)(C)c1cc(NC(=O)Nc2cccc(Oc3ccnc4[nH]c(=O)cnc34)c2)n(-c2ccccc2)n1,6%,0.5 h,170,1.4 h,29.5 µM,0.17 µM,0.28 µM,0.058 µM,,,,
Cc1ccc(-n2nc(C(C)(C)C)cc2NC(=O)Nc2cccc(Oc3ccnc4[nH]c(=O)cnc34)c2)cc1,27%,0.5 h,142,4 h,27 µM,0.19 µM,0.274 µM,0.087 µM,12 µM,26 µM,130,60
CSc1cc(Oc2ccnc3[nH]c(=O)cnc23)ccc1NC(=O)Nc1cc(C(C)(C)C)nn1-c1ccc(C)cc1,71%,3 h,101200,7.9 h,101 µM,0.001 µM,0.005 µM,0.019 µM,,,,
Cc1nc2c(Oc3ccc(NC(=O)Nc4cc(C(F)(F)F)ccc4F)c4ccccc34)ccnc2[nH]c1=O,4%,3 h,,,0.316 µM,0.036 µM,0.062 µM,0.004 µM,,,,
Cc1ccc(-n2nc(C(C)(C)C)cc2NC(=O)Nc2ccc(Oc3ccnc4c3NCC(=O)N4)cc2F)cc1,,,,,,0.034 µM,0.011 µM,0.051 µM,,,,
Cc1nc2c(Oc3ccc(NC(=O)Nc4cc(C(C)(C)C)nn4-c4ccccc4)c4ccccc34)ccnc2[nH]c1=O,,,,,,0.057 µM,0.008 µM,0.067 µM,,,,
CSc1cc(Oc2ccnc3[nH]c(=O)c(=O)[nH]c23)ccc1NC(=O)Nc1ccc(Cl)c(C(F)(F)F)c1,,,,,,0.22 µM,0.59 µM,0.003 µM,,,,
CN(C)c1cnc2c(Oc3ccc(NC(=O)Nc4cc(C(F)(F)F)ccc4F)c(F)c3)ccnc2n1,,,,,,55 µM,20 µM,0.22 µM,,,,
CSc1cc(Oc2ccnc3ncc(=O)[nH]c23)ccc1NC(=O)Nc1cc(C(C)(C)C)nn1-c1ccccc1,,,,,,0.027 µM,0.101 µM,0.45 µM,,,,
O=C(Nc1ccc(Cl)c(C(F)(F)F)c1)Nc1ccc(Oc2ccnc3[nH]c(=O)cnc23)cc1F,,,,,,1.3 µM,0.66 µM,0.006 µM,,,,
CN(C)c1nc2c(Oc3ccc(NC(=O)Nc4cc(C(C)(C)C)nn4-c4ccccc4)c(F)c3)ccnc2[nH]1,,,,,,0.574 µM,1.7 µM,1.67 µM,,,,
Cc1ccc(-n2nc(C(C)(C)C)cc2NC(=O)Nc2ccc(Oc3ccnc4[nH]c(=O)cnc34)cc2F)cc1,24%,3 h,2240,5.9 h,33.6 µM,0.015 µM,0.024 µM,,,,,
O=C(Nc1ccc(Oc2ccnc3[nH]c(=O)c(=O)[nH]c23)cc1)Nc1ccc(Cl)c(C(F)(F)F)c1,,,,,,3.19 µM,5.2 µM,0.021 µM,,,,
O=C(Nc1ccc(Oc2ccnc3[nH]nnc23)cc1F)Nc1cc(C(F)(F)F)ccc1F,,,,,,39 µM,24 µM,0.069 µM,,,,
Nc1nc2nccc(Oc3ccc(NC(=O)Nc4cc(C(F)(F)F)ccc4F)c(F)c3)c2[nH]c1=O,,,,,,6.5 µM,9.9 µM,0.168 µM,,,,
CC(C)(C)c1cc(NC(=O)Nc2ccc(Oc3ccnc4[nH]c(=O)c(=O)[nH]c34)cc2F)n(-c2ccccc2)n1,,,,,,0.299 µM,0.273 µM,0.19 µM,,,,
O=C(Nc1cccc(Oc2ccnc3[nH]c(=O)cnc23)c1)c1cccc(OC(F)(F)F)c1,,,,,,9.9 µM,4 µM,0.021 µM,,,,

SMILES,bioavailability [1],Tmax [2],Ratio [3],half-life [4],Cmax [5],GI50 [6],IC50 [7],IC50 [8],GI50 [9],GI50 [10],RatioGI50 [11],RatioGI50 [12]
Cc1nc2c(Oc3ccc(NC(=O)Nc4cc(C(F)(F)F)ccc4F)c(F)c3)ccnc2[nH]c1=O,,,,,,0.85 µM,0.59 µM,0.003 µM,,,,
Nc1nc2c(Oc3ccc(NC(=O)Nc4cc(C(F)(F)F)ccc4F)c(F)c3)ccnc2[nH]c1=O,,,,,,1.55 µM,1.55 µM,0.03 µM,,,,
Cc1ccc(-n2nc(C(C)(C)C)cc2NC(=O)Nc2ccc(Oc3ccnc4ncc(=O)[nH]c34)cc2)cc1,,,,,,0.67 µM,0.634 µM,2.29 µM,,,,
Cc1ccc(-n2nc(C(C)(C)C)cc2NC(=O)Nc2ccc(Oc3ccnc4[nH]c(=O)c(=O)[nH]c34)cc2F)cc1,1%,3 h,70,5.4 h,5.54 µM,0.079 µM,0.075 µM,0.09 µM,,,,
Cc1ccc(-n2nc(C(C)(C)C)cc2NC(=O)Nc2ccc(Oc3ccnc4[nH]c(=O)c(N)nc34)cc2F)cc1,,,,,,0.008 µM,0.011 µM,0.32 µM,,,,
CC(C)(C)c1cc(NC(=O)Nc2ccc(Oc3ccnc4ncc(=O)[nH]c34)cc2F)n(-c2ccccc2)n1,,,,,,0.94 µM,0.65 µM,0.94 µM,,,,
CC(C)(C)c1cc(NC(=O)Nc2ccc(Oc3ccnc4[nH]c(=O)cnc34)c3ccccc23)n(-c2ccccc2)n1,7%,0.25 h,130,1.7 h,14.2 µM,0.105 µM,0.008 µM,0.077 µM,,,,
CC(C)(C)c1cccc(C(=O)Nc2cccc(Oc3ccnc4[nH]c(=O)cnc34)c2)c1,,,,,,1.7 µM,0.85 µM,0.007 µM,,,,
Cc1nc2nccc(Oc3ccc(NC(=O)Nc4cc(C(F)(F)F)ccc4F)c(F)c3)c2[nH]c1=O,,,,,,2.7 µM,20 µM,0.258 µM,,,,
O=C(Nc1cccc(Oc2ccnc3ncc(=O)[nH]c23)c1)Nc1cc(C(F)(F)F)ccc1F,,,,,,6.1 µM,> 100 µM,0.105 µM,,,,
CSc1cc(Oc2ccnc3[nH]c(=O)c(C)nc23)ccc1NC(=O)Nc1cc(C(F)(F)F)ccc1F,,,,,,0.225 µM,0.097 µM,0.002 µM,,,,
CN(C)c1nc2c(Oc3ccc(NC(=O)Nc4cc(C(F)(F)F)ccc4F)c(F)c3)ccnc2[nH]1,,,,,,0.116 µM,6 µM,0.025 µM,,,,
O=C(Nc1ccc(Oc2ccnc3[nH]c(=O)cnc23)cc1F)Nc1cc(C(F)(F)F)ccc1F,,,,,,1.3 µM,0.78 µM,0.004 µM,,,,
CSc1cc(Oc2ccnc3ncc(=O)[nH]c23)ccc1NC(=O)Nc1ccc(Cl)c(C(F)(F)F)c1,,,,,,4.3 µM,3.99 µM,0.071 µM,,,,
CSc1cc(Oc2ccnc3[nH]c(=O)cnc23)ccc1NC(=O)Nc1cc(C(F)(F)F)ccc1F,,,,,,0.096 µM,0.195 µM,0.004 µM,,,,
Nc1nc2nccc(Oc3ccc(NC(=O)Nc4cc(C(F)(F)F)ccc4F)c4ccccc34)c2[nH]c1=O,,,,,,0.204 µM,0.229 µM,0.043 µM,,,,
CC(C)(C)c1cc(NC(=O)Nc2ccc(Oc3ccnc4nc(N)c(=O)[nH]c34)c3ccccc23)n(-c2ccccc2)n1,,,,,,0.018 µM,0.036 µM,0.405 µM,,,,
CC(C)(C)c1cccc(C(=O)Nc2cccc(Oc3ccnc4ncc(=O)[nH]c34)c2)c1,,,,,,2.54 µM,3.5 µM,0.034 µM,,,,
